ChEMBL document CHEMBL1125626, “Synthesis and structure-activity relationship of new cephalosporins with amino heterocycles at C-7. Dependence of the antibacterial spectrum and beta-lactamase stability on the pKa of the C-7 heterocycle” (1991)
Values after ≈ are worked out from the molar mass of the structure shown.

How the values were obtained:
Escherichia coli [1] = experiment: Minimum inhibitory concentration against Escherichia coli TEM X3 (inoculum, 10e4 cfu per spot)(TEM I type lactamase producer)
Escherichia coli [2] = experiment: Minimum inhibitory concentration against Escherichia coli X4 (inoculum, 10e4 cfu per spot)
Escherichia coli [3] = experiment: Minimum inhibitory concentration against Escherichia coli DC2 (inoculum, 10e4 cfu per spot); assay type: functional
Procedure, shortened: (§1)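 MIC in µg/mL, determined in Jewell and Permain growth medium with spot inoculation at 10^4 cfu per spot. P99 is described as a constitutive type I lactamase producer.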

Klebsiella aerogenes [4] = experiment: Minimum inhibitory concentration against Klebsiella aerogenes X6 (inoculum, 10e4 cfu per spot); assay type: functional
Procedure, shortened: as §1

Enterobacter cloacae [5] = experiment: Minimum inhibitory concentration against Enterobacter cloacae P99 (inoculum, 10e4 cfu per spot)(type I lactamase producer); assay type: functional
Procedure, shortened: as §1

Pseudomonas aeruginosa = experiment: Minimum inhibitory concentration against Pseudomonas aeruginosa A21 (inoculum, 10e5 cfu per spot); assay type: functional
Procedure, shortened: (§2)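 MIC in µg/mL, determined in Jewell and Permain growth medium with spot inoculation at 10^5 cfu per spot.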

Enterobacter cloacae [6] = experiment: Minimum inhibitory concentration against Enterobacter cloacae P99 (inoculum, 10e4 cfu per spot); assay type: functional
Procedure, shortened: as §1

Klebsiella pneumoniae = experiment: Minimum inhibitory concentration against Klebsiella pneumoniae A24 (inoculum, 10e5 cfu per spot); assay type: functional
Procedure, shortened: as §2

Escherichia coli [7] = experiment: Minimum inhibitory concentration against Escherichia coli A8 (inoculum, 10e5 cfu per spot); assay type: functional
Procedure, shortened: as §2

Enterobacter cloacae [8] = experiment: Minimum inhibitory concentration against Enterobacter cloacae A13 (inoculum, 10e5 cfu per spot); assay type: functional
Procedure, shortened: as §2

Klebsiella aerogenes [9] = experiment: Minimum inhibitory concentration against Klebsiella aerogenes X5L (inoculum, 10e4 cfu per spot); assay type: functional
Procedure, shortened: as §1

Staphylococcus aureus [10] = experiment: Minimum inhibitory concentration against Staphylococcus aureus A4 (inoculum, 10e5 cfu per spot); assay type: functional
Procedure, shortened: as §2

Escherichia coli [11] = experiment: Minimum inhibitory concentration against Escherichia coli DCO (inoculum, 10e4 cfu per spot); assay type: functional
Procedure, shortened: as §1

Serratia marcescens = experiment: Minimum inhibitory concentration against Serratia marcescens A16 (inoculum, 10e5 cfu per spot); assay type: functional
Procedure, shortened: as §2

Streptococcus pyogenes = experiment: Minimum inhibitory concentration against Streptococcus pyogenes (inoculum, 10e5 cfu per spot) A1; assay type: functional
Procedure, shortened: as §2

Proteus mirabilis = experiment: Minimum inhibitory concentration against Proteus mirabilis A18 (inoculum, 10e5 cfu per spot); assay type: functional
Procedure, shortened: as §2

Staphylococcus aureus [12] = experiment: Minimum inhibitory concentration against Staphylococcus aureus A6 (inoculum, 10e5 cfu per spot); assay type: functional
Procedure, shortened: as §2

| Compound | MIC (Escherichia coli [1]) | MIC (Escherichia coli [2]) | MIC (Escherichia coli [3]) | MIC (Klebsiella aerogenes [4]) | MIC (Enterobacter cloacae [5]) | MIC (Pseudomonas aeruginosa) | MIC (Enterobacter cloacae [6]) | MIC (Klebsiella pneumoniae) | MIC (Escherichia coli [7]) | MIC (Enterobacter cloacae [8]) | MIC (Klebsiella aerogenes [9]) | MIC (Staphylococcus aureus [10]) | MIC (Escherichia coli [11]) | MIC (Serratia marcescens) | MIC (Streptococcus pyogenes) | MIC (Proteus mirabilis) | MIC (Staphylococcus aureus [12]) |
| --- | --- | --- | --- | --- | --- | --- | --- | --- | --- | --- | --- | --- | --- | --- | --- | --- | --- |
| CO[C@@]1(NC2=NCCN2)C(=O)N2C(C(=O)OC(c3ccccc3)c3ccccc3)=C(C)CSC21 (some centres not stated) | > 256 µg/mL | > 256 µg/mL | > 256 µg/mL | > 256 µg/mL | > 256 µg/mL | > 256 µg/mL | > 256 µg/mL | > 256 µg/mL | > 256 µg/mL | > 256 µg/mL | > 256 µg/mL | > 256 µg/mL | > 256 µg/mL | > 256 µg/mL | > 256 µg/mL | > 256 µg/mL | > 256 µg/mL |
| CC(=O)OCC1=C(C(=O)OC(c2ccccc2)c2ccccc2)N2C(=O)[C@@H](Nc3nc4cc(C(=O)O)ccc4[nH]3)C2SC1 (some centres not stated) | 16 µg/mL (≈ 26.7 µM) | 8 µg/mL (≈ 13.4 µM) | 0.25 µg/mL (≈ 0.418 µM) | 16 µg/mL (≈ 26.7 µM) | > 256 µg/mL | > 256 µg/mL | 4 µg/mL (≈ 6.68 µM) | 32 µg/mL (≈ 53.5 µM) | 16 µg/mL (≈ 26.7 µM) | > 256 µg/mL | > 256 µg/mL | 256 µg/mL (≈ 428 µM) | 8 µg/mL (≈ 13.4 µM) | > 256 µg/mL | 8 µg/mL (≈ 13.4 µM) | 32 µg/mL (≈ 53.5 µM) | 32 µg/mL (≈ 53.5 µM) |
| CC(=O)OCC1=C(C(=O)OC(c2ccccc2)c2ccccc2)N2C(=O)[C@@H](Nc3nc4c(N)cccc4[nH]3)C2SC1 (some centres not stated) | 128 µg/mL (≈ 225 µM) | 8 µg/mL (≈ 14 µM) | 1 µg/mL (≈ 1.76 µM) | 8 µg/mL (≈ 14 µM) | > 200 µg/mL | > 200 µg/mL | 4 µg/mL (≈ 7.02 µM) | > 200 µg/mL | 40 µg/mL (≈ 70.2 µM) | > 200 µg/mL | > 200 µg/mL | > 200 µg/mL | 4 µg/mL (≈ 7.02 µM) | > 200 µg/mL | 40 µg/mL (≈ 70.2 µM) | 200 µg/mL (≈ 351 µM) | 40 µg/mL (≈ 70.2 µM) |
| CC1=C(C(=O)OC(c2ccccc2)c2ccccc2)N2C(=O)[C@@H](NC3=NC(C(N)=O)CN3)C2SC1 (some centres not stated) | 8 µg/mL (≈ 16.3 µM) | 8 µg/mL (≈ 16.3 µM) | 2 µg/mL (≈ 4.07 µM) | 16 µg/mL (≈ 32.5 µM) | 8 µg/mL (≈ 16.3 µM) | > 256 µg/mL | 4 µg/mL (≈ 8.14 µM) | 16 µg/mL (≈ 32.5 µM) | 32 µg/mL (≈ 65.1 µM) | > 256 µg/mL | 16 µg/mL (≈ 32.5 µM) | > 256 µg/mL | 8 µg/mL (≈ 16.3 µM) | > 256 µg/mL | > 256 µg/mL | > 256 µg/mL | > 256 µg/mL |

The remaining lines, values ahead:

| MIC (Escherichia coli [1]) | MIC (Escherichia coli [2]) | MIC (Escherichia coli [3]) | MIC (Klebsiella aerogenes [4]) | MIC (Enterobacter cloacae [5]) | MIC (Pseudomonas aeruginosa) | MIC (Enterobacter cloacae [6]) | MIC (Klebsiella pneumoniae) | MIC (Escherichia coli [7]) | MIC (Enterobacter cloacae [8]) | MIC (Klebsiella aerogenes [9]) | MIC (Staphylococcus aureus [10]) | MIC (Escherichia coli [11]) | MIC (Serratia marcescens) | MIC (Streptococcus pyogenes) | MIC (Proteus mirabilis) | MIC (Staphylococcus aureus [12]) | Compound |
| --- | --- | --- | --- | --- | --- | --- | --- | --- | --- | --- | --- | --- | --- | --- | --- | --- | --- |
| 2 µg/mL (≈ 4.32 µM) | 2 µg/mL (≈ 4.32 µM) | 4 µg/mL (≈ 8.65 µM) | 8 µg/mL (≈ 17.3 µM) | 2 µg/mL (≈ 4.32 µM) | > 256 µg/mL | 2 µg/mL (≈ 4.32 µM) | > 256 µg/mL | 128 µg/mL (≈ 277 µM) | > 256 µg/mL | 40 µg/mL (≈ 86.5 µM) | > 256 µg/mL | 8 µg/mL (≈ 17.3 µM) | > 256 µg/mL | > 256 µg/mL | > 256 µg/mL | > 256 µg/mL | CC1=C(C(=O)OC(c2ccccc2)c2ccccc2)N2C(=O)[C@@H](NC3=NCC(C)N3)C2SC1 (some centres not stated) |
| > 256 µg/mL | > 256 µg/mL | > 256 µg/mL | > 256 µg/mL | > 256 µg/mL | > 256 µg/mL | > 256 µg/mL |  | > 256 µg/mL | > 256 µg/mL | > 256 µg/mL | > 256 µg/mL | > 256 µg/mL | > 256 µg/mL | > 256 µg/mL | > 256 µg/mL | > 256 µg/mL | CC1=C(C(=O)OC(C)(C)C)N2C(=O)[C@@H](Nc3nc4ccccc4n3CC(=O)OC(C)(C)C)C2SC1 (some centres not stated) |
| 1 µg/mL (≈ 2.21 µM) | 1 µg/mL (≈ 2.21 µM) |  | 1 µg/mL (≈ 2.21 µM) | 8 µg/mL (≈ 17.7 µM) | > 256 µg/mL | 1 µg/mL (≈ 2.21 µM) | 2 µg/mL (≈ 4.42 µM) | 2 µg/mL (≈ 4.42 µM) |  | 2 µg/mL (≈ 4.42 µM) | > 256 µg/mL | 8 µg/mL (≈ 17.7 µM) | 32 µg/mL (≈ 70.7 µM) | 128 µg/mL (≈ 283 µM) | > 256 µg/mL | > 256 µg/mL | Cn1nnnc1SCC1=C(C(=O)OC(C)(C)C)N2C(=O)[C@@H](NC3=NCCN3)C2SC1 (some centres not stated) |
| 64 µg/mL (≈ 140 µM) | 32 µg/mL (≈ 69.8 µM) | 0.25 µg/mL (≈ 0.545 µM) | 256 µg/mL (≈ 558 µM) | > 256 µg/mL | > 256 µg/mL | 64 µg/mL (≈ 140 µM) |  | 128 µg/mL (≈ 279 µM) | > 256 µg/mL | 256 µg/mL (≈ 558 µM) | > 256 µg/mL | 64 µg/mL (≈ 140 µM) | > 256 µg/mL | 32 µg/mL (≈ 69.8 µM) | 32 µg/mL (≈ 69.8 µM) | 32 µg/mL (≈ 69.8 µM) | CC(=O)OCC1=C(C(=O)OC(C)(C)C)N2C(=O)[C@@H](Nc3nc4ccccc4n3C)C2SC1 (some centres not stated) |
